The values below come from ChEMBL document CHEMBL1152189, “Beta-C-glycosiduronic acids and beta-C-glycosyl compounds: new PTP1B inhibitors” (Bioorg Med Chem Lett, 2008).

Structures are written as SMILES.

Test [1] has as its target T1, Tyrosine-protein phosphatase non-receptor type 1 (Homo sapiens) (UniProt P18031).
T1 sequence (whole entry): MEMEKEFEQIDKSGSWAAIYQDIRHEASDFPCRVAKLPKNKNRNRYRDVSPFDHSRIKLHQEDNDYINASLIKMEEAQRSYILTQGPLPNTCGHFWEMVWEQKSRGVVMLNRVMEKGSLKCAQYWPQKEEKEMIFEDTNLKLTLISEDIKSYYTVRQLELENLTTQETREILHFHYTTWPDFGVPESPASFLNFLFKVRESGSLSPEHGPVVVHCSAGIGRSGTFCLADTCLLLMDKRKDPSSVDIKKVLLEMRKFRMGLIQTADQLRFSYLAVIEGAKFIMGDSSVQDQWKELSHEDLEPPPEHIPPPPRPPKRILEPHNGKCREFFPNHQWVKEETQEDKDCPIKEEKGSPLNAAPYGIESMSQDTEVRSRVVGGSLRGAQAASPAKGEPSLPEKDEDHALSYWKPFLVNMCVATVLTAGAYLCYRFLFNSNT
As to the kind of experiment: Inhibition of recombinant PTP1B at 20 ug/mL. In outline: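 pNPP hydrolysis by recombinant enzyme in 50 mM MOPS pH 6.5 with 2 mM pNPP. Read continuously at 405 nm for 2 min at 30 °C, and initial rate taken from early linear region. Inhibitor tested at 20 μg/mL. Mean of three experiments.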

In test [2] the target is T2, Tyrosine-protein phosphatase non-receptor type 1 (Homo sapiens, UniProt P18031).
T2 sequence (P18031 whole entry): T1 sequence (whole entry)
Briefly: Inhibition of recombinant PTP1B. In outline: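 Recombinant enzyme, 30 nM, with 2 mM pNPP in 50 mM MOPS pH 6.5. Hydrolysis followed continuously at 405 nm for 2 min at 30 °C, and initial rate taken from early linear region. Inhibitor diluted around estimated IC50. IC50 from nonlinear fit of % inhibition vs [I] with Hill equation. Mean of three experiments, SD given.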

The term inhibition denotes the drop in the measured response relative to a control, in per cent. Broadly, the IC50 is the concentration that gives 50% inhibition. `COc1cc([C@@H]2O[C@H](CNC(=O)c3ccccc3C(=O)O)[C@@H](OC(=O)c3ccccc3)[C@H](OC(=O)c3ccccc3)[C@H]2OC(=O)c2ccccc2)c(OC)c2ccccc12`: the inhibition in test [1] worked out at 92.1%. In test [2], the half-inhibitory concentration (IC50) was found to be 0.77 µM.
Taken in the same sequence, the figures for `CC(=O)O[C@H]1[C@@H](OC(C)=O)[C@@H](C(=O)O)O[C@@H](C2=CC(=O)C=CC2=O)[C@@H]1OC(C)=O` were 70.3% and 27.6 µM.
With `COc1ccc(OC)c([C@@H]2O[C@H](CNC(=O)c3ccccc3)[C@@H](OC(C)=O)[C@H](OC(C)=O)[C@H]2OC(C)=O)c1`, the inhibition in test [1] turned out to be 12.1%.
As for `CC(=O)O[C@@H]1[C@@H](OC(C)=O)[C@H](C2=CC(=O)c3ccccc3C2=O)O[C@H](C(=O)O)[C@H]1OC(C)=O`, in test [1], the inhibition came out at 83.1%. In addition, in test [2], the 50% inhibitory concentration (IC50) amounted to 15.9 µM.
Turning to `COc1cc([C@@H]2O[C@H](CN=[N+]=[N-])[C@@H](OC(=O)c3ccccc3)[C@H](OC(=O)c3ccccc3)[C@H]2OC(=O)c2ccccc2)c(OC)c2ccccc12`, the inhibition in test [1] amounted to 96.5%. For the same molecule, the IC50 in test [2] amounted to 2.36 µM.
Consider `COc1ccc(OC)c([C@@H]2O[C@H](CNC(=O)c3ccccc3)[C@@H](O)[C@H](OC(=O)c3ccccc3)[C@H]2OC(=O)c2ccccc2)c1`, for which the inhibition in test [1] is 94.9%. For the same molecule, the IC50 in test [2] worked out at 4.13 µM.
As to `CC(=O)O[C@@H]1[C@@H](OC(C)=O)[C@H](C2=CC(=O)C=CC2=O)O[C@H](CNC(=O)c2ccccc2)[C@H]1OC(C)=O`, the inhibition in test [1] was determined as 26.6%.
With `COc1ccc(OC)c([C@@H]2O[C@H](COC(C)=O)[C@H](NC(=O)c3ccccc3C(=O)O)[C@H](OC(C)=O)[C@H]2OC(C)=O)c1`, in test [1], the inhibition turned out to be 49.5%.
As for `O=C(O[C@H]1[C@@H](OC(=O)c2ccccc2)[C@@H](C(=O)O)O[C@@H](C2=CC(=O)c3ccccc3C2=O)[C@@H]1OC(=O)c1ccccc1)c1ccccc1`, the inhibition in test [1] is 99.5%. For the same molecule, in test [2], the half-maximal inhibitory concentration (IC50) came to 1.12 µM.
For `O=C1C=CC(=O)C([C@@H]2O[C@H](CNC(=O)c3ccccc3)[C@@H](O)[C@H](OC(=O)c3ccccc3)[C@H]2OC(=O)c2ccccc2)=C1` the same measures were 94.1% and 5.27 µM.
Regarding `COc1ccc(OC)c([C@@H]2O[C@H](CNC(=O)c3ccccc3C(=O)O)[C@@H](OC(=O)c3ccccc3)[C@H](OC(=O)c3ccccc3)[C@H]2OC(=O)c2ccccc2)c1`, in test [1], the inhibition came out at 99.7%. For the same molecule, the half-maximal inhibitory concentration (IC50) in test [2] is 2.44 µM.
In the case of `COc1ccc(OC)c([C@@H]2O[C@H](CNC(=O)c3ccccc3)[C@@H](OC(C)=O)[C@H](OC(=O)c3ccccc3)[C@H]2OC(=O)c2ccccc2)c1`, the inhibition in test [1] stood at 83.4%. In addition, the half-maximal inhibitory concentration (IC50) in test [2] is 4.52 µM.
For `CC(=O)O[C@@H]1[C@@H](OC(C)=O)[C@H](C2=CC(=O)C=CC2=O)O[C@H](C(=O)O)[C@H]1OC(C)=O` the same measures were 84.7% and 20.4 µM.
Taken in the same sequence, the figures for `CC(=O)O[C@H]1[C@@H](OC(C)=O)[C@@H](C(=O)O)O[C@@H](C2=CC(=O)c3ccccc3C2=O)[C@@H]1OC(C)=O` were 88.2% and 16.6 µM.
